Screens as filed in PubChem BioAssay.
mIAP block: blocks mouse intestinal alkaline phosphatase | 330,000 tested, 0.2% active | AID 2806 | purified mouse IAP, CDP-Star luminescence, 30 min | inhibition, % at 10 µM;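 active = inhibition of at least 40% at 10 µM in the primary screen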
mIAP act: mouse IAP activation. 330,000 tested, 0.24% active. AID 2805. muIAP, CDP-Star luminescence, 30 min; stronger effect = higher value; 1 = vehicle-only enzyme signal, 0 = enzyme-free wells. activation factor at 10 µM;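 active = activation factor of at least 2 at 20 µM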
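Assay system: mouse IAP enzyme; reagent: chemiluminescent substrate CDP-Star; dosing: test compounds delivered from DMSO solution; schedule: 30 min at room temperature; measured by: luminescence from enzymatic CDP-Star hydrolysis; controls: DMSO-only wells and no-enzyme negative control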
hIAP activ: human IAP activation; P09923; purified human IAP, CDP-Star luminescence, 30 min; stronger effect = higher value; 1 = vehicle-only enzyme, 0 = enzyme-free background; activation factor at 10 µM; 330,000 tested, 0.16% active;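 active = activation factor of the enzyme at least 2-fold when tested at 20 µM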
Target sequence (P09923 whole entry, looked up): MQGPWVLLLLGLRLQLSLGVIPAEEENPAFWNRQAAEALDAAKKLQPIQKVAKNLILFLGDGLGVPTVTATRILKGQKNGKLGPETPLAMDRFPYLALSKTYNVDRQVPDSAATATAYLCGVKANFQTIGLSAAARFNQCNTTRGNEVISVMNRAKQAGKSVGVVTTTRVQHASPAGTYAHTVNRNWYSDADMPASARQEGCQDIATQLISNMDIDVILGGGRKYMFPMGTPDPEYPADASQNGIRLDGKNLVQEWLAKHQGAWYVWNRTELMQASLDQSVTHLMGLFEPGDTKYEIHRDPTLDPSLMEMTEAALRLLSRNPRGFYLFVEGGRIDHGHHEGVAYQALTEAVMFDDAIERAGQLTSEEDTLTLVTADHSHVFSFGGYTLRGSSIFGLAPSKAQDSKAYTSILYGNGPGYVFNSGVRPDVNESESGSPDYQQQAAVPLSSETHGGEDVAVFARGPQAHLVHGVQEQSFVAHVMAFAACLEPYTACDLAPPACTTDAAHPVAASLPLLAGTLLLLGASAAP
bIAP inh: intestinal alkaline phosphatase (bovine) inhibition. AID 1019. inhibition, % at 20 µM. 190,000 tested, under 10 active. purified bovine IAP, CDP-star luminescence, 30 min;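 active = over 50% inhibition of intestinal alkaline phosphatase at 20 µM in the single-dose screen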
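Assay system – bovine IAP enzyme · Quantity – bovine IAP at 1/65,000,000 final dilution · Detection – CDP-star luminescence signal · Times – 30 min reaction at room temperature · Also added – CDP-star substrate at 30 µM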
hIAP inh: human IAP inhibition | 330,000 tested, 0.12% active | purified IAP, CDP-Star luminescence, 30 min | inhibition, % at 10 µM | P09923;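 active = inhibition reaching a set limit with compound at 10 µM in the primary screen, cut at about 35% in these data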
bIAP activator: increases bovine intestinal alkaline phosphatase activity; purified bovine IAP, CDP-star luminescence, 30 min; stronger effect = higher value; fold of DMSO-control signal, blank-subtracted; AID 1016; activation factor at 20 µM; 200,000 tested, 0.17% active;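 active = activation factor of 2 or more at 20 µM, a signal rise over negative controls twice the positive control's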
mIAP inh confirm: mouse IAP inhibition confirmation; shares compounds with mIAP block; purified mouse IAP, CDP-Star luminescence, 30 min; inhibition, % at 10 µM; 11,000 tested, 4.7% active;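 active = inhibition of at least 40% at 10 µM in either of the two replicates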
Large screens that a line does not name were inactive (follow-up assays come after a bar, where shown). Shown are actives, neighbours in structure and some others; about 0.77% of the full set was active somewhere.

Nc1ncc2c(n1)-c1ccoc1CC2	mIAP block 41.0 (no result: bIAP inh, bIAP activator) | mIAP inh confirm 56.2
Cc1cccc(N(Cc2ccccc2)C(=O)C2CCN(C(=O)c3ccccc3C)CC2)c1	none (no result: bIAP inh, bIAP activator)
O=c1cc(-c2ccc(O)cc2)oc2cc(O)c(C3OC(CO)C(O)C(O)C3O)c(O)c12 (stereo unspecified)	mIAP block 50 | mIAP inh confirm 47
COc1cccc(NC(=O)Nc2ccc(C(C)(C)C)cc2)c1	mIAP act 4.4 | mIAP inh confirm inactive
COc1cccc(NC(=O)NC(C)C2CC3CCC2C3)c1 (stereo unspecified)	mIAP act 2.7 | mIAP inh confirm inactive
COc1ccccc1[C@H]1C(c2ccc(F)cc2)=NN(c2ccccc2)[C@@H]1CO	none (no result: hIAP activ, bIAP inh, hIAP inh, bIAP activator)
C#CCOCCOCCOCCNc1nc(N2CCN(C(=O)CCCCCCCCCCNC(=O)Cn3cc(C[C@@H](C)O)nn3)CC2)nc(N2CCN(C(=O)CCCCCCCCCCNC(=O)[C@@H]([C@H](C)CC)n3cc(CCCCCN)nn3)CC2)n1	mIAP act 6.1 (no result: bIAP inh, bIAP activator) | mIAP inh confirm inactive
COc1ccc(S(=O)(=O)N2CCOCC2)cc1NC(=O)c1ccncc1	none (no result: bIAP inh, bIAP activator)
CC(NC(=O)Nc1ccc(Cl)c(Cl)c1)C(c1ccccc1)N1CCOCC1 (stereo unspecified)	mIAP act 4.3 | mIAP inh confirm inactive
O=C1NC(=Nc2ccc(O)cc2)S/C1=C/c1ccco1	mIAP block 57 | mIAP inh confirm 77
CCCn1ncc(CN2CCC(C(=O)Nc3cccc(-c4cccc(F)c4)c3)CC2)c1C	mIAP act 5.3 (no result: bIAP inh, bIAP activator) | mIAP inh confirm inactive
O=C(N/C=C/c1ccccc1)Nc1ccc(Cl)cc1	mIAP act 4 | mIAP inh confirm inactive
CC(=O)N/C(=N/c1nc(C)cc(C)n1)Nc1ccc(C)cc1C	none (no result: bIAP inh, bIAP activator)
C[C@@H]1CN([C@@H](C)CO)C(=O)c2cccc(NC(=O)Nc3ccc(F)cc3)c2O[C@@H]1CN(C)Cc1ccc(Oc2ccccc2)cc1	mIAP act 4.3 (no result: bIAP inh, bIAP activator) | mIAP inh confirm inactive
Cc1nc(S/C(=C/c2ccc(-c3ccc(C(=O)O)cc3)o2)C(=O)O)n[nH]1	mIAP block 45 (no result: bIAP inh, bIAP activator) | mIAP inh confirm 45
Cc1ccc(NC(=O)NCCN2CCCCC2)cc1C	none (no result: bIAP inh, bIAP activator)
CCN1/C(=C/C=C/c2oc3ccc(-c4ccccc4)cc3[n+]2CC)Oc2ccc(-c3ccccc3)cc21	mIAP block 64.9 | mIAP inh confirm 49.8
COc1ccc(O)c(C(=O)c2cnc3c(c2)c(C)nn3CCO)c1	none (no result: bIAP inh, bIAP activator)
CN1CCN(NC(=O)Nc2cc(Cl)cc(Cl)c2)CC1	mIAP act 2.4 (no result: bIAP inh, bIAP activator) | mIAP inh confirm inactive
COc1cc2c(cc1OC)C(Cc1ccc(O)c(Oc3ccc(C[C@H]4c5cc(OC)c(OC)cc5CCN4C)cc3)c1)N(C)CC2 (stereo partly specified)	none (no result: bIAP inh, bIAP activator)
Cc1ccc(NC(=O)Nc2cccc3ccccc23)cc1	none (no result: bIAP inh, bIAP activator)
COc1cccc(OC)c1OCCCNC1CCCC1	none (no result: bIAP inh, bIAP activator)
COc1ccc(CN(CC2CCC(C(=O)O)CC2)C(=S)Nc2ccccc2OC)cc1 (stereo unspecified)	none
O=C(Nc1ccccc1)Nc1cccc(Cl)c1	mIAP act 2.8 | mIAP inh confirm inactive
COc1cccc(C(C)NC(=O)Nc2cccc(C(F)(F)F)c2)c1 (stereo unspecified)	mIAP act 5.3 | mIAP inh confirm inactive
COc1ccc(CN2CCN(C(=O)c3cc(-c4cccnc4)nc4ccc(Cl)cc34)CC2)c(OC)c1OC	none
CC(=O)NCc1ccc(-c2csc(NC(=O)CCc3nc4ccccc4c(=O)[nH]3)n2)s1	mIAP block 46 (no result: bIAP inh, bIAP activator) | mIAP inh confirm 45
CCC(C)(C)NC(=O)C(c1cccc(OC)c1)N(C(=O)c1ccn[nH]1)c1cccc(OC)c1 (stereo unspecified)	none
C=CCOc1ccc(C(c2c(C)n(C)n(-c3ccccc3)c2=O)c2c(C)n(C)n(-c3ccccc3)c2=O)cc1	none (no result: bIAP inh, bIAP activator)
CCOC(=O)Cn1c(=O)c2c(nc3n2CC(C)CN3Cc2ccccc2)n(C)c1=O (stereo unspecified)	none (no result: bIAP inh, bIAP activator)
CCN(CC)S(=O)(=O)c1cccc(NC(=O)Nc2cccc(C(F)(F)F)c2)c1	mIAP act 7.4 | mIAP inh confirm inactive
N#Cc1c(SCC(=O)Nc2nccs2)sc2c(O)cc(=O)[nH]c12	mIAP block 48 (no result: bIAP inh, bIAP activator) | mIAP inh confirm 63
CCN(CC(=O)Nc1ccccc1SC)Cc1nc2ccccc2c(=O)[nH]1	none (no result: bIAP inh, bIAP activator)
COc1ccc2nc(NC(=O)Cn3cnc4ccccc4c3=O)sc2c1	none (no result: bIAP inh, bIAP activator)
Cc1ccc(N(CC(O)CN2C(=O)NC(C)(C)C2=O)S(=O)(=O)c2ccc(C)cc2)cc1 (stereo unspecified)	none (no result: bIAP inh, bIAP activator)
